Assay [1] has as its target T1, D(2) dopamine receptor (Homo sapiens, UniProt P14416). The assay can be described thus: Tested for antagonist binding affinity by measuring displacement of [3H]spiperone from Human Dopamine receptor D2L expressed in CHO K-1 cells. The assay is classed as cell-based. In a few lines:
(§1)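 Displacement of antagonist radioligand [3H]spiperone from D2L or D4.2 receptors; Ki values are means of three separate experiments varying by no more than 25%.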
For orientation: Loss of bound radioactivity is the signal in a displacement assay; it reports binding, not function.

Assay [2] has as its target D(3) dopamine receptor (Homo sapiens, UniProt P35462). The assay can be described thus: Tested for antagonist binding affinity by measuring displacement of [3H]spiperone from Human Dopamine receptor D3 expressed in CHO K-1 cells. The assay is classed as cell-based.
Assay [3] deals with T2, D(4) dopamine receptor (Homo sapiens, UniProt P21917).
T2 sequence (P21917 whole entry): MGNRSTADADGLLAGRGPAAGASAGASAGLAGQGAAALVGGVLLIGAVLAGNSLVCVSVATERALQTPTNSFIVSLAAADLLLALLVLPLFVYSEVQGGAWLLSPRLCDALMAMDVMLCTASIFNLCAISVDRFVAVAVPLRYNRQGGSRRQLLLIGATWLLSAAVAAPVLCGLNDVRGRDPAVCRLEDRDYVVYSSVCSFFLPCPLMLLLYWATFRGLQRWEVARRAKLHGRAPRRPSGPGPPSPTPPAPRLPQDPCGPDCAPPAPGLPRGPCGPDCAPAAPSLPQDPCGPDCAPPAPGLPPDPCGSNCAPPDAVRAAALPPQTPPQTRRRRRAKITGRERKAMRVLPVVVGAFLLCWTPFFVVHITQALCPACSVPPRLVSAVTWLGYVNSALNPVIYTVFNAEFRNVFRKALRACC
The assay can be described thus: Tested for antagonist binding affinity by measuring displacement of [3H]spiperone from Human Dopamine receptor D4 expressed in CHO K-1 cells. Type of assay: cell-based. The method in brief:
as §1

In assay [4] the target is T3, D(3) dopamine receptor (Rattus norvegicus, UniProt P19020). The assay can be described thus: Agonist activity by measuring the [3H]thymidine uptake against Dopamine receptor D3 from rat. Type of assay: functional.
Assay [5] deals with D(3) dopamine receptor (Rattus norvegicus) (UniProt P19020). The assay can be described thus: (§2) Intrinsic activity (IA) by the mitogenesis assay. The assay is classed as functional.
Assay [6] concerns the target T4, 5-hydroxytryptamine receptor 1A (Rattus norvegicus, UniProt P19327).
T4 sequence (P19327 whole entry): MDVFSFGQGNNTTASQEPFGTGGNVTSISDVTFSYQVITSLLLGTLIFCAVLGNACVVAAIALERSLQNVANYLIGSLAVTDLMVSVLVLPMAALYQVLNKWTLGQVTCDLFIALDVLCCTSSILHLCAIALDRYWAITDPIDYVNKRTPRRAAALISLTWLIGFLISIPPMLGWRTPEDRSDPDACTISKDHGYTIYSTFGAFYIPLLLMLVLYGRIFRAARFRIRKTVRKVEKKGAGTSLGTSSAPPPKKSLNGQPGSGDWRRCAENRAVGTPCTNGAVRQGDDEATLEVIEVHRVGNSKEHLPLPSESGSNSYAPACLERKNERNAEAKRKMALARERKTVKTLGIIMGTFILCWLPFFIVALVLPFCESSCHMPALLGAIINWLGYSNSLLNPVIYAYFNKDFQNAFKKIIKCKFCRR
The assay can be described thus: Tested for binding affinity by measuring displacement of [3H]8-OH-DPAT from rat serotonin 5-hydroxytryptamine 1A receptor in rat hippocampus; NA means Not Active. Type of assay: tissue-based. In a few lines:
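Rat hippocampal 5HT1A receptors labelled with [3H]8-OH-DPAT; values are means of three separate experiments varying by no more than 25%.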

The species entered for assay [7] is Rattus norvegicus. The assay can be described thus: Yawning after 30 min in reserpinized rats. The assay is classed as functional. In a few lines:
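Male Wistar rats (180-200 g) reserpinized with 10 mg/kg sc reserpine 18-24 h prior; drug dissolved in a few drops warmed 96% ethanol then saline, 1 mL/kg sc; yawns counted per rat over first 30 min post-injection, mean ± SEM.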

In assay [8] the target is D(3) dopamine receptor (Rattus norvegicus) (UniProt P19020). The assay can be described thus: Antagonist activity by measuring the inhibition of quinpirole stimulated [3H]- thymidine uptake against Dopamine receptor D3; the compound is active. The assay is classed as functional. Conditions: filed as antagonist; call rule not given here.
Assay [9] is filed under the species Rattus norvegicus. The assay can be described thus: Flat body posture after 30 min in 4 reserpinized rats. Type of assay: functional. In a few lines: (§3)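 Male Wistar rats (180-200 g) given reserpine 10 mg/kg sc 18-24 h before; test drug in ethanol/saline, 1 mL/kg sc in neck after acclimation in single boxes; number of rats showing the behaviour during first 30 min after injection recorded; saline n=8.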

The species named for assay [10] is Rattus norvegicus. The assay can be described thus: Sniffing after 30 min in 4 reserpinized rats. Type of assay: functional. In a few lines:
as §3

The target in assay [11] is D(2) dopamine receptor (Rattus norvegicus, UniProt P61169). The assay can be described thus: Agonist activity by measuring the [3H]thymidine uptake against Dopamine receptor D2L from rat. The assay is classed as functional.
Assay [12] is filed under the species Rattus norvegicus. The assay can be described thus: Lower lip retraction after 30 min in 4 reserpinized rats. Type of assay: functional. The method in brief: as §3
The target of assay [13] is T1, D(2) dopamine receptor. The assay can be described thus: Tested for agonist binding affinity by measuring displacement of [3H]NPA from Human Dopamine receptor D2L expressed in CHO K-1 cells. Type of assay: cell-based. In a few lines:
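Agonist-state D2L affinity measured by displacement of [3H]NPA (N-propylnorapomorphine); Ki values are means of three separate experiments varying by no more than 25%.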

Assay [14] addresses Serotonin 2 (5-HT2) receptor (Rattus norvegicus, UniProt P30994+P08909+P14842). The assay can be described thus: Tested for binding affinity by measuring displacement of [3H]ketanserin from rat serotonin 5-hydroxytryptamine 2 receptor in rat cortex. In a few lines:
(§4)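 Rat brain binding: hippocampal 5HT1A with [3H]8-OH-DPAT, cortical 5HT2 with [3H]ketanserin as radioligand; values means of three separate experiments, varying no more than 25%.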

The target of assay [15] is T4, 5-hydroxytryptamine receptor 1A. The assay can be described thus: Tested for binding affinity by measuring displacement of [3H]8-OH-DPAT from rat serotonin 5-hydroxytryptamine 1A receptor in rat hippocampus. The assay is classed as tissue-based. In a few lines:
as §4

Assay [16] deals with T3, D(3) dopamine receptor. The assay can be described thus: Agonist activity by measuring the [3H]-thymidine uptake against Dopamine receptor D3 from rat. Type of assay: functional.
The target of assay [17] is T1, D(2) dopamine receptor. The assay can be described thus: Human Dopamine receptor D2L affinities to determine agonist activity, using [3H]N-0437 as radioligand. Type of assay: functional.
For assay [18], the target named is T2, D(4) dopamine receptor. The assay can be described thus: Tested for antagonist binding affinity by measuring displacement of [3H]-spiperone from Human Dopamine receptor D4 expressed in CHO K-1 cells. The assay is classed as cell-based. In a few lines:
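Antagonist-radioligand binding: displacement of [3H]spiperone from D4.2 dopamine receptors; Ki values means of three separate experiments, varying no more than 25%.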

The target in assay [19] is D(3) dopamine receptor (Rattus norvegicus) (UniProt P19020). The description is as §2.

A value given as a limit tells only on which side of the number the result lay.

Chain of D(2) dopamine receptor (Rattus norvegicus, UniProt P61169) (P61169 whole entry): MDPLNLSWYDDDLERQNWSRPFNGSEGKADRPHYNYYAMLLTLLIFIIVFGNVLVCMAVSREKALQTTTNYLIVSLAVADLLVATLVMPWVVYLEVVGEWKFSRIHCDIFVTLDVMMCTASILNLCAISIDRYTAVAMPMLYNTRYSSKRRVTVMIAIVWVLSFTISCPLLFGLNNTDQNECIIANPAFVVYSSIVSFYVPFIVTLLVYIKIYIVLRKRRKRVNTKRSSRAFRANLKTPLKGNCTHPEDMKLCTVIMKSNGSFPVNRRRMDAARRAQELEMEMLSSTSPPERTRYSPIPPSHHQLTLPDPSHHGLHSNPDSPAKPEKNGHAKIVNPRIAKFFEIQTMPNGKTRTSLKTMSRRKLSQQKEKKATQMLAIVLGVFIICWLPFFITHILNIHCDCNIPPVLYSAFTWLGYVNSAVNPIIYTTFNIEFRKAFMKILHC
Chain of D(3) dopamine receptor (Rattus norvegicus) (P19020 whole entry): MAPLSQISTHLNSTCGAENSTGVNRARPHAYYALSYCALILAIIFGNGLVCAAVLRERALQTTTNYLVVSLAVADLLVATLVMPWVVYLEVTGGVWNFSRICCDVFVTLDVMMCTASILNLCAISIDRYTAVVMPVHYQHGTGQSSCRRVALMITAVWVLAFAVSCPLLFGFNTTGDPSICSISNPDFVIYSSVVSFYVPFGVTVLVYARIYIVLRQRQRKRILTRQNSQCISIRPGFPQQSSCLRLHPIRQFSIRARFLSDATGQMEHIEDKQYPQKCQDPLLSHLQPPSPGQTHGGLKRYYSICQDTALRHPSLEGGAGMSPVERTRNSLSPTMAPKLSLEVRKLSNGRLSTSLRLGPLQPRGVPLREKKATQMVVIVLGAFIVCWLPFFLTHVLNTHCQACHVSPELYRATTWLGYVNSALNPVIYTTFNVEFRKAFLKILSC
T3 sequence (P19020 whole entry): as above
T1 sequence (P14416 whole entry): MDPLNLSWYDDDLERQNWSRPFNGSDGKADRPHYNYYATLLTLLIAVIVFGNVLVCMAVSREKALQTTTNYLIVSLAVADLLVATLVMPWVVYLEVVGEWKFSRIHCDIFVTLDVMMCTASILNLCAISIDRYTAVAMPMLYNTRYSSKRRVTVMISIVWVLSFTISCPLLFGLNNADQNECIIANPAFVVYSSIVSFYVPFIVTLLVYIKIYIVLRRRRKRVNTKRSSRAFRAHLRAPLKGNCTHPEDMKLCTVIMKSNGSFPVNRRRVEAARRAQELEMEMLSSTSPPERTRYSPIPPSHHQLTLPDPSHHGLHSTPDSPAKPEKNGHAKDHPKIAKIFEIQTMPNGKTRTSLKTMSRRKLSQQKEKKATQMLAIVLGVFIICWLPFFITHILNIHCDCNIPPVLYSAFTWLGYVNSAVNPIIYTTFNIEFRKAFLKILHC
Chain of D(3) dopamine receptor (Homo sapiens, UniProt P35462) (P35462 whole entry): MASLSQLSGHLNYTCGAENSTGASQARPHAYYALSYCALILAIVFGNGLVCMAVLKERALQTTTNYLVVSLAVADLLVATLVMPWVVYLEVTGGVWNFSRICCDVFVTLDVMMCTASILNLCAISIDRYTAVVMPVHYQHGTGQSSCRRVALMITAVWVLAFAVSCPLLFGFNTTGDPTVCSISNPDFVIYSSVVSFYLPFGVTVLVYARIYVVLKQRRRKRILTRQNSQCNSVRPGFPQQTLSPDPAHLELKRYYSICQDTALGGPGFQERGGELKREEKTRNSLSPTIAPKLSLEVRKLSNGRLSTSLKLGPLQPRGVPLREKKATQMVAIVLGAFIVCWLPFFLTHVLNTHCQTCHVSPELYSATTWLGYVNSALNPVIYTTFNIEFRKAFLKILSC

Broadly, the Ki is a dissociation constant, usually derived from enzyme kinetics or from competition with a known ligand. The low end stands for a stronger hold on the target, the high end for a looser hold on the target. Take `CCCN1CCO[C@H]2c3cc(O)ccc3OC[C@@H]21`: the Ki on D(2) dopamine receptor [1] and at D(3) dopamine receptor [2] was above 10000 nM each time.

Consider `CCCN1CCOC2c3cc(O)ccc3SCC21` (trans isomer), for which the figures for the Ki at D(2) dopamine receptor [1], at D(4) dopamine receptor [3] and at D(3) dopamine receptor [2] were 533 nM, 44.4 nM and 1.56 nM, respectively.

Consider `CCCN1CCO[C@@H]2c3cc(O)ccc3OC[C@@H]21` (relative stereo), for which the Ki on D(2) dopamine receptor [1] and at D(3) dopamine receptor [2] was above 10000 nM each time.

Broadly, the EC50 is the midpoint of the concentration-response curve. Higher therefore signals lower potency in that assay. As for `CCCN1CCO[C@@H]2c3cc(O)ccc3SC[C@@H]21` (relative stereo), the EC50 at D(3) dopamine receptor [4] came out at 36 nM; on D(2) dopamine receptor [11] it was 122 nM. Besides, the Ki is 193 nM at D(4) dopamine receptor [3], “Not Active” in assay [6], 3.58 nM at D(3) dopamine receptor [2] and 74 nM on D(2) dopamine receptor [13]. In [5], this compound showed an Intrinsic activity of 57%. This compound also came in with a Ya in the assay filed under Rattus norvegicus [7] of 11. For the same compound, in [8], the Activity entry was “Antagonist”. Also, the FB in the assay listed under Rattus norvegicus [9] came out at 0. In the assay filed under Rattus norvegicus [10], this compound had a Sni of 0. The LL in the assay filed under Rattus norvegicus [12] turned out to be 0.

For the compound `CCCN1CCO[C@H]2c3cc(O)ccc3SC[C@@H]21`, the Ki was above 3300 nM on D(4) dopamine receptor [3]; above 5000 nM in assay [14]; 3000 nM at D(3) dopamine receptor [2]; above 1000 nM in [15]; 854 nM at D(2) dopamine receptor [13].

Consider `CCCN1CCO[C@@H]2c3cc(O)ccc3OC[C@H]21` [listing 1 of 2 here], for which the Ki worked out at 1180 nM on D(2) dopamine receptor [1]; 169 nM on D(4) dopamine receptor [3]; 1.4 nM on D(3) dopamine receptor [2]; 1670 nM in [15]; 42 nM on D(2) dopamine receptor [17]. The EC50 on D(3) dopamine receptor [16] stood at 0.36 nM; on D(2) dopamine receptor [11], 5.7 nM.

In general, IC50 refers to the point on the concentration scale where inhibition reaches its midpoint. A higher IC50 goes with weaker potency. At D(4) dopamine receptor [18], `CCCN1CCOC2c3cc(O)ccc3[S+]([O-])CC21` (stereo unspecified) had an IC50 above 10000 nM. Also, the Ki entry was “Not Active” in assay [6], 29 nM at D(3) dopamine receptor [2] and 197 nM at D(2) dopamine receptor [13].

`CCCN1CCO[C@@H]2c3cc(O)ccc3OC[C@H]21` (relative stereo): the values for the Ki at D(2) dopamine receptor [1] and at D(3) dopamine receptor [2] were above 10000 nM and 78 nM, respectively.

Take `CCCN1CCO[C@@H]2c3cc(O)ccc3OC[C@H]21` [listing 2 of 2 here]: the Intrinsic activity in assay [19] came out at 54%. For the same compound, the Activity entry in [8] is “Antagonist”.

With `CCCN1CCO[C@@H]2c3cc(O)ccc3SC[C@H]21`, the EC50 at D(3) dopamine receptor [4] is 0.007 nM; on D(2) dopamine receptor [11], 0.013 nM. The Ki on D(4) dopamine receptor [3] is 17.6 nM; in assay [14], above 5000 nM; on D(3) dopamine receptor [2] it was 2.87 nM; in assay [15] it was 30 nM; at D(2) dopamine receptor [13] it was 1.14 nM. This compound also yielded an Intrinsic activity in [5] of 45%. The same compound came in with a Ya in the assay listed under Rattus norvegicus [7] of 0. The FB in the assay filed under Rattus norvegicus [9] stood at 4. Besides, in the assay listed under Rattus norvegicus [10], the Sni turned out to be 4. Also, in the assay filed under Rattus norvegicus [12], the LL is listed as 3.

The values are drawn from ChEMBL document CHEMBL1133458, “Synthesis and pharmacological evaluation of thiopyran analogues of the dopamine D3 receptor-selective agonist (4aR,10bR)-(+)-trans-3,4,4a,10b-tetrahydro-4-n-propyl-2H,5H [1]b enzopyrano[4,3-b]-1,4-oxazin-9-ol (PD 128907)” (J Med Chem, 2000).
